{"source": "ChEMBL document CHEMBL3244377", "about": "“Synthesis and biochemical evaluation of nucleosides of naphthoquinone heterocycles” (J Med Chem, 1977)", "key": {"[1]": {"molecular_target": "T1, Hypoxanthine-guanine phosphoribosyltransferase (Mus musculus) (UniProt P00493)", "T1 sequence (whole entry)": "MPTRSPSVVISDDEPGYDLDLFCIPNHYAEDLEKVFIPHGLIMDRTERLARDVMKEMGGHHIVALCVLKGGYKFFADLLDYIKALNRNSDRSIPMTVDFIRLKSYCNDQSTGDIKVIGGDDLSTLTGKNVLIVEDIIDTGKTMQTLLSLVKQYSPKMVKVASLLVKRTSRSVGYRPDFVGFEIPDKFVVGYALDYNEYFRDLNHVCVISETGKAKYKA", "test": "Inhibition of hypoxanthine phosphoribosyltransferase in mouse Ehrlich ascites tumor cells assessed as decrease in purine nucleotide biosynthesis using [14C]hypoxanthine as substrate at 100 uM incubated for 20 mins followed by substrate addition for 60 mins by thin layer chromatography", "summary_of_the_method": "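Ehrlich ascites tumor cell suspensions were preincubated 20 min with compound at 100 μM. [14C]Hypoxanthine was then added at 100 μM for a further 60 min. Cells were disrupted, and adenine and guanine nucleotides were resolved by TLC. Radioactivity in individual nucleotides of treated cells was compared with untreated cells to derive apparent purine-metabolism enzyme rates and their inhibition.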"}, "[2]": {"test_system": "Human alphaherpesvirus 1", "test": "Antiviral activity against Herpes simplex virus 1 by tissue culture assay", "assay_type": "functional, organism-based"}, "[3]": {"test_system": "Human rhinovirus A13", "test": "Antiviral activity against Rhinovirus 13 by tissue culture assay", "assay_type": "functional"}, "[4]": {"test_system": "Human respirovirus 3", "test": "Antiviral activity against Parainfluenza virus 3 by tissue culture assay", "assay_type": "functional, organism-based"}}, "note": "Activity calls are given as the source filed them. The rule behind the calls is not given here."}
{"compound": "O=C1c2ccccc2C(=O)c2[nH]nnc21", "values": [{"measurement": "inhibition", "setting": "[1]", "value": 1, "unit": "%"}, {"measurement": "Activity", "setting": "[2]", "value": "inactive"}, {"measurement": "Activity", "setting": "[3]", "value": "inactive"}, {"measurement": "Activity", "setting": "[4]", "value": "inactive"}]}
{"compound": "O=C1c2ccccc2C(=O)c2nn([C@@H]3O[C@H](CO)[C@@H](O)[C@H]3O)nc21", "values": [{"measurement": "inhibition", "setting": "[1]", "value": 72, "unit": "%"}, {"measurement": "Activity", "setting": "[2]", "value": "inactive"}, {"measurement": "Activity", "setting": "[3]", "value": "inactive"}, {"measurement": "Activity", "setting": "[4]", "value": "inactive"}]}
{"compound": "O=C1c2ccccc2C(=O)c2[nH]ncc21", "values": [{"measurement": "inhibition", "setting": "[1]", "value": 5, "unit": "%"}, {"measurement": "Activity", "setting": "[2]", "value": "inactive"}, {"measurement": "Activity", "setting": "[3]", "value": "inactive"}, {"measurement": "Activity", "setting": "[4]", "value": "inactive"}]}
{"compound": "O=C1c2ccccc2C(=O)c2nn([C@@H]3O[C@H](CO)[C@@H](O)[C@H]3O)cc21", "values": [{"measurement": "inhibition", "setting": "[1]", "value": 0, "unit": "%"}, {"measurement": "Activity", "setting": "[2]", "value": "inactive"}, {"measurement": "Activity", "setting": "[3]", "value": "inactive"}, {"measurement": "Activity", "setting": "[4]", "value": "inactive"}]}
{"compound": "O=C1c2ccccc2C(=O)c2c1ncn2[C@@H]1O[C@H](CO)[C@@H](O)[C@H]1O", "values": [{"measurement": "inhibition", "setting": "[1]", "value": 68, "unit": "%"}, {"measurement": "Activity", "setting": "[2]", "value": "inactive"}, {"measurement": "Activity", "setting": "[3]", "value": "inactive"}, {"measurement": "Activity", "setting": "[4]", "value": "inactive"}]}
{"compound": "O=C1c2ccccc2C(=O)c2[nH]cnc21", "values": [{"measurement": "inhibition", "setting": "[1]", "value": 82, "unit": "%"}, {"measurement": "Activity", "setting": "[2]", "value": "inactive"}, {"measurement": "Activity", "setting": "[3]", "value": "inactive"}, {"measurement": "Activity", "setting": "[4]", "value": "inactive"}]}
